Laboratory results as given in ChEMBL document CHEMBL3286372, “Design, synthesis and structure-activity relationship of novel semi-synthetic flavonoids as antiproliferative agents” (2014).

Columns and labels:
[1] = Growth inhibition of human UACC257 cells after 48 hrs by coulter counting analysis; format: functional; details: UACC-257, 48 h
How it was run: (§1)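 NCI five-dose screen, 0.01-100 µM, from DMSO stocks diluted in buffer saline (final DMSO <1%). Cells grown in RPMI 1640 + 10% FBS, seeded at 6×10^4 cells/ml, in duplicate wells. Exposure 48 h at 37 °C, 5% CO2. Cells diluted 10-fold in saline and counted by Coulter counter. GI50 derived from log concentration–percent growth inhibition curves. Controls carried matching PBS/saline/DMSO.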

MCF7 = experiment: Growth inhibition of human MCF7 cells after 48 hrs by coulter counting analysis; format: functional; details: MCF7, 48 h
How it was run: (§2)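 NCI five-dose screen at 0.01-100 µM, diluted from DMSO stocks in buffered saline (final DMSO <1%). Cells at 6×10^4 cells/ml in RPMI 1640 with 10% FBS, in duplicate wells, at 37 °C under 5% CO2 for 48 h. Cells diluted tenfold in saline and Coulter-counted. GI50, TGI and LC50 taken from log concentration-growth inhibition curves.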

786-0 = experiment: Growth inhibition of human 786-0 cells after 48 hrs by coulter counting analysis; format: functional; details: 786-0, 48 h; how it was run: as §2
A498 = experiment: Growth inhibition of human A498 cells after 48 hrs by coulter counting analysis; format: functional; details: A498, 48 h; how it was run: as §2
[2] = Growth inhibition of human UACC62 cells after 48 hrs by coulter counting analysis; format: functional; details: UACC-62, 48 h; how it was run: as §1
RPMI-8226 = experiment: Growth inhibition of human RPMI8226 cells after 48 hrs by coulter counting analysis; format: functional; details: RPMI-8226, 48 h
How it was run: (§3)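 Five-dose NCI-60 follow-up, 0.01–100 µM, made from DMSO stock in buffered saline (final DMSO <1%), in duplicate wells. Cells in RPMI 1640 with 10% FBS at 6×10^4 cells/ml, 37 °C, 5% CO2, 48 h. Cells diluted tenfold in saline, Coulter-counted and corrected for dilution. GI50, TGI and LC50 taken from log concentration–percent growth curves.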

SN12C = experiment: Growth inhibition of human SN12C cells after 48 hrs by coulter counting analysis; format: functional; how it was run: as §3
SF-268 = experiment: Growth inhibition of human SF268 cells after 48 hrs by coulter counting analysis; format: functional; details: SF-268, 48 h; how it was run: as §3
[3] = molecular target: Glycogen synthase kinase-3 beta (Homo sapiens) (UniProt P49841); experiment: Inhibition of GSK-3beta (unknown origin) at 20 uM after 30 mins by scintillation counting analysis relative to control
Sequence of Glycogen synthase kinase-3 beta (Homo sapiens) (P49841 whole entry, looked up): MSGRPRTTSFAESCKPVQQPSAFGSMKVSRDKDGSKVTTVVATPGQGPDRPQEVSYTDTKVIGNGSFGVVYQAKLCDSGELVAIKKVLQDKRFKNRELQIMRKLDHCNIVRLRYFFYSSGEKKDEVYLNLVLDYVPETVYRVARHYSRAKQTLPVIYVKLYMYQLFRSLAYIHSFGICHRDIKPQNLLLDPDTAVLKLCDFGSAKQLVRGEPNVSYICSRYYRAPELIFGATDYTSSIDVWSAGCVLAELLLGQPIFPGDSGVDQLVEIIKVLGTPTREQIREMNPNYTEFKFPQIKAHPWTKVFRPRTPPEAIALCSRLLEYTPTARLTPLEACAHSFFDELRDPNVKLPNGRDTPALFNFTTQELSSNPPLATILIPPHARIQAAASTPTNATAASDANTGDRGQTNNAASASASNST
How it was run: (§4)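 Recombinant kinases, cloned, expressed and purified in-house. Radiometric ³³P-ATP assay with kinase at ~10-50 nM final and 1-5 µg peptide or protein substrate. Compound at 20 µM final, in duplicate. Reaction started by adding ATP, run 30 min at ambient temperature, then spotted on P81 phosphocellulose. Plates washed in 1% phosphoric acid and counted by scintillation. No-substrate blank subtracted. Result is mean % activity change versus DMSO control.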

HCT-116 = experiment: Growth inhibition of human HCT116 cells after 48 hrs by coulter counting analysis; format: functional; details: HCT-116, 48 h; how it was run: as §2
DU-145 = experiment: Growth inhibition of human DU145 cells after 48 hrs by coulter counting analysis; format: functional; details: DU-145, 48 h; how it was run: as §2
SK-MEL-2 = experiment: Growth inhibition of human SK-MEL-2 cells after 48 hrs by coulter counting analysis; format: functional; details: SK-MEL-2, 48 h; how it was run: as §3
Malme-3M = experiment: Growth inhibition of human MALME-3M cells after 48 hrs by coulter counting analysis; format: functional; how it was run: as §2
[4] = Growth inhibition of human MOLT4 cells after 48 hrs by coulter counting analysis; format: functional; details: MOLT-4, 48 h; how it was run: as §3
CAKI-1 = experiment: Growth inhibition of human CAKI-1 cells after 48 hrs by coulter counting analysis; format: functional; details: CAKI-1, 48 h; how it was run: as §2
[5] = Growth inhibition of human OVCAR5 cells after 48 hrs by coulter counting analysis; format: functional; details: OVCAR-5, 48 h; how it was run: as §3
[6] = Growth inhibition of human SF539 cells after 48 hrs by coulter counting analysis; format: functional; details: SF-539, 48 h; how it was run: as §3
CCRF-CEM = experiment: Growth inhibition of human CCRF-CEM cells after 48 hrs by coulter counting analysis; format: functional; how it was run: as §2
NCI-H23 = experiment: Growth inhibition of human NCI-H23 cells after 48 hrs by coulter counting analysis; format: functional; details: NCI-H23, 48 h; how it was run: as §3
[7] = Growth inhibition of human SF295 cells after 48 hrs by coulter counting analysis; format: functional; details: SF-295, 48 h; how it was run: as §3
U-251 = experiment: Growth inhibition of human U251 cells after 48 hrs by coulter counting analysis; format: functional; details: U-251, 48 h; how it was run: as §1
PC-3 = experiment: Growth inhibition of human PC3 cells after 48 hrs by coulter counting analysis; format: functional; details: PC-3, 48 h; how it was run: as §3
COLO 205 = experiment: Growth inhibition of human COLO205 cells after 48 hrs by coulter counting analysis; format: functional; details: COLO 205, 48 h; how it was run: as §2
M14 = experiment: Growth inhibition of human M14 cells after 48 hrs by coulter counting analysis; format: functional; details: M14, 48 h; how it was run: as §2
[8] = Growth inhibition of human BT549 cells after 48 hrs by coulter counting analysis; format: functional; details: BT-549, 48 h; how it was run: as §2
KM12 = experiment: Growth inhibition of human KM12 cells after 48 hrs by coulter counting analysis; format: functional; details: KM12, 48 h; how it was run: as §2
[9] = Growth inhibition of human LOXIMVI cells after 48 hrs by coulter counting analysis; format: functional; details: LOX IMVI; how it was run: as §2
[10] = Growth inhibition of human OVCAR3 cells after 48 hrs by coulter counting analysis; format: functional; details: OVCAR-3, 48 h; how it was run: as §3
[11] = Growth inhibition of human HCT15 cells after 48 hrs by coulter counting analysis; format: functional; details: HCT-15, 48 h; how it was run: as §2
SK-OV-3 = experiment: Growth inhibition of human SKOV3 cells after 48 hrs by coulter counting analysis; format: functional; details: SK-OV-3, 48 h; how it was run: as §3
SW-620 = experiment: Growth inhibition of human SW620 cells after 48 hrs by coulter counting analysis; format: functional; details: SW-620, 48 h; how it was run: as §3
[12] = Growth inhibition of human NCI-ADR-RES cells after 48 hrs by coulter counting analysis; format: functional; how it was run: as §3
HT-29 = experiment: Growth inhibition of human HT-29 cells after 48 hrs by coulter counting analysis; format: functional; details: HT-29, 48 h; how it was run: as §2
[13] = Growth inhibition of human UO31 cells after 48 hrs by coulter counting analysis; format: functional; details: UO-31, 48 h; how it was run: as §1
[14] = molecular target: Cyclin-dependent kinase 2/cyclin E1 (Homo sapiens) (UniProt P24864+P24941); experiment: Inhibition of CDK2/Cyclin E1 (unknown origin) at 20 uM after 30 mins by scintillation counting analysis relative to control; format: protein-complex assay; how it was run: as §4
[15] = Growth inhibition of human HOP92 cells after 48 hrs by coulter counting analysis; format: functional; details: HOP-92, 48 h; how it was run: as §2
NCI-H522 = experiment: Growth inhibition of human NCI-H522 cells after 48 hrs by coulter counting analysis; format: functional; details: NCI-H522, 48 h; how it was run: as §3
ACHN = experiment: Growth inhibition of human ACHN cells after 48 hrs by coulter counting analysis; format: functional; how it was run: as §2
NCI-H322M = experiment: Growth inhibition of human NCI-H322M cells after 48 hrs by coulter counting analysis; format: functional; how it was run: as §3

Structure (SMILES) | GI50 [1] | GI50 (MCF7) | GI50 (786-0) | GI50 (A498) | GI50 [2] | GI50 (RPMI-8226) | GI50 (SN12C) | GI50 (SF-268) | inhibition [3] | GI50 (HCT-116) | GI50 (DU-145) | GI50 (SK-MEL-2) | GI50 (Malme-3M) | GI50 [4] | GI50 (CAKI-1) | GI50 [5] | GI50 [6] | GI50 (CCRF-CEM) | GI50 (NCI-H23) | GI50 [7] | other results
COc1c2ccoc2c(/C=C/C=O)c2oc(-c3ccccc3)cc(=O)c12 | 11.5 µM | 2.72 µM | 26.9 µM | 7.44 µM | 5.45 µM | 2.24 µM | 2.71 µM | 4.23 µM | 58% | 1.7 µM | 10.7 µM | 10.6 µM | 3.47 µM | 2.06 µM | 15.4 µM | 22.3 µM | 3.59 µM | 1.85 µM | 2.44 µM | 13.6 µM | GI50 (U-251): 3.06 µM; GI50 (PC-3): 3.23 µM; GI50 (COLO 205): 27.7 µM; GI50 (M14): 3.32 µM; GI50 [8]: 2.88 µM; GI50 (KM12): 16.5 µM; GI50 [9]: 1.48 µM; GI50 [10]: 5.19 µM; GI50 [11]: 2.52 µM; GI50 (SK-OV-3): 6.34 µM; GI50 (SW-620): 2.16 µM; GI50 [12]: 3.01 µM; GI50 (HT-29): 25.1 µM; GI50 [13]: 3.63 µM; inhibition [14]: 6%; GI50 [15]: 11.5 µM; GI50 (NCI-H522): 17.6 µM; GI50 (ACHN): 20.8 µM; GI50 (NCI-H322M): 9.69 µM
COc1ccc(-c2cc(=O)c3c(OC)c4ccoc4c(/C=C/C=O)c3o2)cc1 | 3.63 µM | 1.63 µM | 16.8 µM | 17.2 µM | 1.77 µM | 1.37 µM | 2.32 µM | 4.38 µM | 11% | 1.06 µM | 4.53 µM | 9.06 µM | 3.79 µM | 1.84 µM | 5.03 µM | 11.7 µM | 4.14 µM | 1.09 µM | 2.8 µM | 3.4 µM | GI50 (U-251): 2.53 µM; GI50 (PC-3): 2.58 µM; GI50 (COLO 205): 27.6 µM; GI50 (M14): 2.24 µM; GI50 [8]: 2.14 µM; GI50 (KM12): 12.3 µM; GI50 [9]: 1.08 µM; GI50 [10]: 3.92 µM; GI50 [11]: 1.73 µM; GI50 (SK-OV-3): 4.73 µM; GI50 (SW-620): 2.3 µM; GI50 [12]: 2.84 µM; GI50 (HT-29): 18.1 µM; GI50 [13]: 3.17 µM; inhibition [14]: 0%; GI50 [15]: 16.8 µM; GI50 (NCI-H522): 34.6 µM; GI50 (ACHN): 19.3 µM; GI50 (NCI-H322M): 5.06 µM
